Most compounds without a hit are left out; they make up all but 9.3% or so of the library.
hDAT+cocaine: modulates human dopamine transporter uptake under cocaine; Q01959; LLC-PK1 hDAT cells, [14C]-dopamine uptake with cocaine IC80; actives deviate in either direction; B-score at 10 µM; actives 1.3% (n = 110,000); AID 449768;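 active means Z score or B-score, a plate-position-corrected score, falls beyond the plate's 99.7% confidence bounds, in either direction; inactive means both scores lie inside the 99.7% bounds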
Target sequence (Q01959 whole entry, looked up): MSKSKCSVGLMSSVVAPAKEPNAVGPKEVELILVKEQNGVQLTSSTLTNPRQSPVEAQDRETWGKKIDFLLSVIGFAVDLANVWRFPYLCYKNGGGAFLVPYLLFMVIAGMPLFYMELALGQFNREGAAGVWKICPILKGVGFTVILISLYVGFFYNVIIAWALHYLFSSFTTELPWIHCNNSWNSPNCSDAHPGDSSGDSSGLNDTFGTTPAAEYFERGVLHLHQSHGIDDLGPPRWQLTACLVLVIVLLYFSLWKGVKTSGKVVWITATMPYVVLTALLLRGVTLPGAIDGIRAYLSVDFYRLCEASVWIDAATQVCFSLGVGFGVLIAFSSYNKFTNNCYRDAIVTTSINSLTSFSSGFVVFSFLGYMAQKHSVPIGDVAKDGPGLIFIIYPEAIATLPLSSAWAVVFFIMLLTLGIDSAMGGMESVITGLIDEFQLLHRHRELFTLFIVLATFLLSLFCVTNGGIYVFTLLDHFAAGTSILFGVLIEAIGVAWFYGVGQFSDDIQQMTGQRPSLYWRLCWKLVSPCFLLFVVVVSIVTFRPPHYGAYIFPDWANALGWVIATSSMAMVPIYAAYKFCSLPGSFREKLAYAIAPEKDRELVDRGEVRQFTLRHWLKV
PostGolgi ctrl: yeast control strain growth, post-Golgi counter-screen. AID 738. actives 5% (n = 98,000). inhibition, % at 10 µM. efflux-deficient yeast background strain, growth absorbance A615, 16 h
D1 mod: allosterically modulates the human D1 dopamine receptor | HEK293 D1, CRE-luciferase, dopamine EC30 potentiation; actives deviate in either direction | B-score at 10 µM | actives 5.9% (n = 58,000) | P21728;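 active means luminescence count or its row- and column-corrected plate score outside the 99.7% band of the plate's sample wells, on either side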
tolC growth inh: blocks growth of E. coli BW25113 tolC mutant. OD615. growth inhibition, % at 10 µM (by protocol). actives 2.2% (n = 65,000);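 active means growth inhibition at or above a cutoff equal to the mean over every tested compound plus 3 SD, cut at about 60% in these data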;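 further: growth measured after 20 h incubation at 37 °C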
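Test system: E. coli BW25113 ΔtolC::kan bacteria; incubation: 37 °C, 20 h exposure; medium: LB broth supplemented with 50 µg/mL kanamycin; read-out basis: percent growth inhibition; signal: A615 absorbance measurement; compound: 10 µM final, single dose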
PostGolgi yeast: growth inhibition of a yeast mutant, post-Golgi transport screen; post-Golgi transport phenotypic cell assay; inhibition, % at 10 µM; actives 0.9% (n = 98,000);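 further: yeast cells grown in 1536-well plates; yeast grown about 18 h at 30C before absorbance read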
E coli WT exp: blocks growth of wild type E. coli BW25113; OD600 absorbance; growth inhibition, % at 100 µM; actives 0.15% (n = 98,000); AID 710;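 active means growth inhibition above about 50% at one test dose, limit read from the data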;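 further: growth measured after 20 h incubation at 37 °C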
Hits are given with their value. Unless noted, no stated cut-off is given here; in the data, active means inhibition above about 30%; inactive means the rest.

How did COc1ccc(OCC(=O)NCCCN2CCOCC2)cc1 do in these assays?
hDAT+cocaine: inactive

Results for O=c1cc(NCc2ccco2)[nH]c(=O)n1-c1ccc(Br)cc1 ?
hDAT+cocaine: inactive; PostGolgi ctrl: 37; D1 mod: inactive; tolC growth inh: inactive; PostGolgi yeast: inactive; E coli WT exp: inactive

How did CCCNC(=O)NC(C(=O)OC)C12CC3CC(CC(C3)C1)C2 (stereo not drawn) do in these assays?
hDAT+cocaine: inactive; PostGolgi ctrl: inactive; D1 mod: inactive; tolC growth inh: inactive; PostGolgi yeast: inactive; E coli WT exp: inactive

What do the screens show for `CCCc1ccc(Oc2cc(N3CCOCC3)nc(-c3ccccc3)n2)cc1`?
hDAT+cocaine: inactive

Results for Cc1onc(-c2c(F)cccc2Cl)c1C(=O)NC1CCSC1=O (stereo not drawn) ?
hDAT+cocaine: inactive; PostGolgi ctrl: inactive; PostGolgi yeast: inactive; E coli WT exp: inactive

How did Cc1c(C(=O)NC2=NCCS2)oc2ccccc12 do in these assays?
hDAT+cocaine: inactive; PostGolgi ctrl: inactive; D1 mod: -4.9; tolC growth inh: inactive; PostGolgi yeast: inactive; E coli WT exp: inactive

Results for Cc1cc(C)c2c3c(c(-c4ccccc4)n2n1)c(=O)n(C)c(=O)n3C ?
D1 mod: 5.6; tolC growth inh: inactive

What do the screens show for `Cc1ccc(S(=O)(=O)N2CCC(C(=O)N3CCC[C@H]3C(=O)NCc3ccco3)CC2)cc1`?
hDAT+cocaine: inactive; PostGolgi ctrl: inactive; D1 mod: inactive; tolC growth inh: inactive; PostGolgi yeast: inactive; E coli WT exp: inactive

What do the screens show for `COc1ccc(CNC(=O)c2ccc(Br)o2)cc1`?
hDAT+cocaine: inactive

How did O=S(=O)(c1ccccc1)N1N=C(c2cccs2)CC1c1ccc(Br)cc1 (stereo not drawn) do in these assays?
hDAT+cocaine: inactive; PostGolgi ctrl: inactive; PostGolgi yeast: inactive; E coli WT exp: inactive

What do the screens show for `Cc1ccc(N(CC(=O)Nc2ccc3c(c2)OCCO3)S(=O)(=O)c2c(C)n[nH]c2C)cc1`?
hDAT+cocaine: inactive; PostGolgi ctrl: inactive; D1 mod: inactive; tolC growth inh: inactive; PostGolgi yeast: inactive; E coli WT exp: inactive

Results for Cn1c(=O)c2c(nc(SCC(=O)N3CCc4ccccc43)n2Cc2ccccc2)n(C)c1=O ?
D1 mod: inactive; tolC growth inh: inactive

How did Cc1nc(SCC(=O)O)c2oc3ccccc3c2n1 do in these assays?
hDAT+cocaine: inactive; PostGolgi ctrl: inactive; D1 mod: inactive; tolC growth inh: inactive; PostGolgi yeast: inactive; E coli WT exp: inactive

How did O=c1c(Sc2ccccc2)c(C(F)(F)F)[nH]n1-c1ccccc1 do in these assays?
hDAT+cocaine: -2.2; PostGolgi ctrl: inactive; PostGolgi yeast: inactive; E coli WT exp: inactive

Results for Oc1ccc(/C=C/c2cc(O)cc(O)c2)cc1 ?
hDAT+cocaine: inactive; D1 mod: -8.4; tolC growth inh: inactive

Results for CC1=NN(c2ccc(F)cc2)C(=O)C1C(c1cccc(O)c1)c1c(C)[nH]n(-c2ccc(F)cc2)c1=O (stereo not drawn) ?
hDAT+cocaine: inactive; PostGolgi ctrl: 34.7; PostGolgi yeast: inactive; E coli WT exp: inactive

How did CCOc1ccc(NC(=O)c2cc3n(n2)C(C(F)(F)F)CC(c2ccco2)N3)cc1 (stereo not drawn) do in these assays?
hDAT+cocaine: inactive; PostGolgi ctrl: inactive; D1 mod: -7.48; tolC growth inh: inactive; PostGolgi yeast: inactive; E coli WT exp: inactive

How did COc1ccc([C@@H]2[C@H]3C(=O)N(c4cccc(C(F)(F)F)c4)C(=O)[C@H]3ON2C)cc1 do in these assays?
hDAT+cocaine: inactive; PostGolgi ctrl: inactive; PostGolgi yeast: inactive; E coli WT exp: inactive

How did COc1ccccc1Nc1nc(N)nc(CSCCO)n1 do in these assays?
hDAT+cocaine: inactive; PostGolgi ctrl: inactive; D1 mod: inactive; tolC growth inh: inactive; PostGolgi yeast: inactive; E coli WT exp: inactive

How did COC(=O)N1[C@H](C)C=C[C@]1(Cc1ccccc1)C(=O)NCCCNc1ncc(C(F)(F)F)cc1Cl do in these assays?
hDAT+cocaine: inactive

How did O=C(O)CCc1ccc(-c2ccc(Cl)cc2)n1CCC(=O)O do in these assays?
hDAT+cocaine: inactive; PostGolgi ctrl: inactive; PostGolgi yeast: inactive; E coli WT exp: inactive

How did COc1ccccc1NC(=O)CN(Cc1ccccc1)S(C)(=O)=O do in these assays?
hDAT+cocaine: inactive

What do the screens show for `COc1ccc2[nH]c3c(=O)n(CCCCC(=O)N4CCC(C(N)=O)CC4)c(=S)[nH]c3c2c1`?
hDAT+cocaine: inactive; PostGolgi ctrl: inactive; D1 mod: inactive; tolC growth inh: 100; PostGolgi yeast: inactive; E coli WT exp: inactive

What do the screens show for `CCOC(=O)N1CCN(C(=O)Nc2ccc(Cl)cc2)CC1`?
hDAT+cocaine: inactive; PostGolgi ctrl: 36; D1 mod: inactive; tolC growth inh: inactive; PostGolgi yeast: inactive; E coli WT exp: inactive

What do the screens show for `COC(=O)c1ccccc1NC(=O)CC(NCc1ccccc1)C(=O)O` (stereo not drawn)?
hDAT+cocaine: inactive; D1 mod: 2.4; tolC growth inh: inactive

How did Cc1cc(C)c(C)c(S(=O)(=O)N2C(=S)NC(=O)C2CC(C)C)c1C (stereo not drawn) do in these assays?
hDAT+cocaine: inactive; PostGolgi ctrl: 33.0; PostGolgi yeast: inactive; E coli WT exp: inactive

What do the screens show for `Cc1ccc(-c2noc(CN3CCN(c4ccccc4F)CC3)n2)cc1`?
hDAT+cocaine: inactive; PostGolgi ctrl: inactive; D1 mod: inactive; tolC growth inh: 84; PostGolgi yeast: inactive; E coli WT exp: inactive

Results for Cc1nnc(SCc2ccccc2F)n1NCc1cccs1 ?
hDAT+cocaine: inactive; PostGolgi ctrl: inactive; D1 mod: inactive; tolC growth inh: inactive; PostGolgi yeast: inactive; E coli WT exp: inactive

What do the screens show for `COCCCN1C(=O)C(=O)/C(=C(/O)c2ccc(OC)cc2)C1c1cccc(OC)c1` (stereo not drawn)?
hDAT+cocaine: inactive; PostGolgi ctrl: 34.6; D1 mod: inactive; tolC growth inh: inactive; PostGolgi yeast: inactive; E coli WT exp: inactive

Results for CCOC(=O)c1c(NC(=O)c2cc(CC(C)C)on2)sc(C(C)=O)c1C ?
hDAT+cocaine: inactive; PostGolgi ctrl: inactive; PostGolgi yeast: inactive; E coli WT exp: inactive

How did COCc1nnc(NC(=O)c2ccc(S(=O)(=O)N(C)c3ccccc3)cc2)o1 do in these assays?
hDAT+cocaine: inactive; PostGolgi ctrl: inactive; D1 mod: inactive; tolC growth inh: 87; PostGolgi yeast: inactive; E coli WT exp: inactive

Results for O=C(Nc1cnc2ccccc2c1)c1ccncc1 ?
hDAT+cocaine: inactive; PostGolgi ctrl: inactive; tolC growth inh: inactive; PostGolgi yeast: inactive; E coli WT exp: inactive

From PubChem
